What was measured:
[1] = tested on: Human immunodeficiency virus 1; test: Antiviral activity against HIV1 3B in MT4 cells; type: functional, organism-based; details: Human immunodeficiency virus 1, 3B
Summary of the method: (§1)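 MT-4 cells at 4.5 × 10⁵ cells/mL were infected with 100 CCID₅₀/mL of HIV-1 or HIV-2. Viable cells were then counted after trypan blue staining, and EC₅₀ was derived from these viable-cell counts.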

[2] = tested on: MT4; test: Cytotoxicity against MT4 cells; type: functional; details: Homo sapiens
Summary of the method: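 Exponentially growing MT-4 cells were resuspended at 5 × 10⁵ cells/mL in RPMI 1640 with 20% FBS and 20% IL-2. They were infected with HIV-1 IIIB (100 × TCID₅₀ per well) for 1 h at 37 °C, with mock-infected cells run in parallel. The suspension was diluted 6-fold onto serially diluted compound and incubated for 5 days at 37 °C in 5% CO₂. MTS staining was read at 492 nm.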

[3] = tested on: Hepatitis B virus; test: Antiviral activity against HBV in HepG2 2.2.15 cells; type: functional, organism-based
Summary of the method: (§2)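 HepG2 2.2.15 cells, which produce HBV constitutively, were seeded at 5 × 10³ per well. Drug-containing medium was replaced every other day for 9 days. Virions in the supernatant were captured on anti-HBsAg plates, and their DNA was quantified by PCR against an HBV standard curve and normalized to untreated cells. For cell growth, monolayers were ethanol-fixed and stained with bisbenzimide H33342, and fluorescence was compared with untreated cells. SI = CC₅₀/EC₅₀.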

[4] = tested on: HepG2; test: Cytotoxicity against HepG2 2.2.15 cells; type: functional; details: Homo sapiens; summary of the method: as §2
[5] = tested on: Human immunodeficiency virus 2; test: Antiviral activity against HIV2 ROD in MT4 cells; type: functional, organism-based; details: Human immunodeficiency virus 2, ROD; summary of the method: as §1
[6] = tested on: Human immunodeficiency virus 1; test: Antiviral activity against HIV1 3B in CEM cells; type: functional, organism-based; details: Human immunodeficiency virus 1, 3B, CCRF-CEM
Summary of the method: (§3)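 CEM cells at 4.5 × 10⁵ cells/mL were infected with 100 CCID₅₀/mL of HIV-1 or HIV-2. Giant-cell formation was scored microscopically. EC₅₀ was the concentration preventing syncytium formation by 50%.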

[7] = tested on: Human immunodeficiency virus 2; test: Antiviral activity against HIV2 ROD in CEM cells; type: functional, organism-based; details: Human immunodeficiency virus 2, ROD, CCRF-CEM; summary of the method: as §3
[8] = tested on: CEM cells (Homo sapiens); test: Cytotoxicity against CEM cells
[9] = tested on: Cynomolgus monkey; test: Metabolic stability in cynomolgus monkey liver S9 fraction; type: ADME, Macaca fascicularis
Summary of the method: (§4)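 Pooled cynomolgus S9 (liver or intestinal segments), test compound 10 µM final, 37 °C, DMSO <1% final; reaction started with NADPH 2.5 mM final. Aliquots taken at 0 (preincubation), 10, 20, 30 and 60 min, quenched with cold acetonitrile, centrifuged; supernatant parent measured by LC/MS/MS. Stability given as % remaining from pre- vs postincubation peak areas.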

[10] = tested on: Cynomolgus monkey; test: Metabolic stability in cynomolgus monkey intestine S9 fraction; type: ADME, Macaca fascicularis; summary of the method: as §4

Compound | EC50 [1] | CC50 [2] | EC50 [3] | CC50 [4] | EC50 [5] | EC50 [6] | EC50 [7] | CC50 [8] | Stability [9] | Stability [10]
Nc1ncnc2c1ncn2[C@@H]1C=C[C@H](CO)C1 | 80 µM | > 100 µM | 0.98 µM | > 200 µM |  |  |  |  |  | 
COC(=O)[C@H](C)NP(=O)(OC[C@H]1CC[C@@H](n2cnc3c(N)ncnc32)C1)Oc1ccccc1 (some centres not stated) | 1.8 µM | > 12.5 µM | 0.6 µM | > 2 µM |  |  |  |  |  | 
COC(=O)[C@H](NP(=O)(OC[C@H]1C=C[C@@H](n2cnc3c(N)ncnc32)C1)Oc1ccccc1)C(C)C (some centres not stated) | 2.3 µM | > 16 µM | 0.6 µM | > 200 µM | 14.2 µM | 7.5 µM | 10 µM | 230 µM |  | 
COC(=O)[C@@H](CC(C)C)NP(=O)(OC[C@H]1C=C[C@@H](n2cnc3c(N)ncnc32)C1)Oc1ccccc1 (some centres not stated) | < 1 µM | < 16 µM | 0.13 µM | > 2 µM | 0.93 µM | 1.6 µM | 3.5 µM | 88.5 µM |  | 
COC(=O)[C@H](Cc1ccccc1)NP(=O)(OC[C@H]1C=C[C@@H](n2cnc3c(N)ncnc32)C1)Oc1ccccc1 (some centres not stated) | 0.1 µM | 16 µM | 0.0045 µM | 9 µM |  |  |  |  |  | 
COC(=O)[C@@H](C)NP(=O)(OC[C@H]1C=C[C@@H](n2cnc3c(N)ncnc32)C1)Oc1ccccc1 (some centres not stated) | 2.05 µM | > 100 µM | 0.0265 µM | > 200 µM |  |  |  |  | 41% | 94%
COC(=O)C[C@@H](NP(=O)(OC[C@H]1C=C[C@@H](n2cnc3c(N)ncnc32)C1)Oc1ccccc1)C(=O)OC (some centres not stated) | 2.1 µM | > 10 µM | 0.02 µM | > 2 µM | 3.71 µM | 5 µM | 15 µM | ≥ 250 µM |  | 
COC(=O)[C@H]1CCCN1P(=O)(OC[C@H]1C=C[C@@H](n2cnc3c(N)ncnc32)C1)Oc1ccccc1 (some centres not stated) | 117 µM | 227 µM | > 2 µM | > 2 µM | 105 µM | 110 µM | 105 µM | ≥ 250 µM |  | 
Nc1ncnc2c1ncn2[C@H]1C=C[C@@H](CO)C1 | 15 µM | > 500 µM | 52 µM | > 200 µM |  |  |  |  |  | 
COC(=O)[C@H](C)NP(=O)(OC[C@H]1C=C[C@@H](n2cnc3c(N)ncnc32)C1)Oc1ccc(Cl)cc1 (some centres not stated) | 0.009 µM | 2 µM | 0.003 µM | > 2 µM | 0.018 µM | 0.015 µM | 0.047 µM | 3.11 µM |  | 
COC(=O)[C@@H](Cc1ccccc1)NP(=O)(OC[C@H]1C=C[C@@H](n2cnc3c(N)ncnc32)C1)Oc1ccccc1 (some centres not stated) | 2.8 µM | > 40 µM | 0.7 µM | 200 µM | 5.93 µM | 9 µM | 8.67 µM | 108 µM |  | 
COC(=O)[C@H](C)NP(=O)(OC[C@H]1C=C[C@@H](n2cnc3c(N)ncnc32)C1)Oc1ccc(Cl)c(Cl)c1 (some centres not stated) | 0.077 µM | > 4 µM | 0.005 µM | > 2 µM | 0.076 µM | 0.09 µM | 0.11 µM | 13 µM |  | 
CCOC(=O)[C@H](C)NP(=O)(OC[C@H]1C=C[C@@H](n2cnc3c(N)ncnc32)C1)Oc1ccccc1 (some centres not stated) | 0.017 µM | > 25 µM | 0.02 µM | 22 µM |  |  |  |  | 15% | 39%
COC(=O)[C@H](C)NP(=O)(OC[C@H]1C=C[C@@H](N2C=NC3C(N)=NC=NC32)C1)Oc1ccc(C(F)(F)F)cc1 (some centres not stated) | 0.035 µM | 5.87 µM | < 0.0032 µM | 0.72 µM | 0.046 µM | 0.06 µM | 0.06 µM | 6.4 µM |  | 
Nc1ncnc2c1ncn2[C@@H]1CC[C@H](CO)C1 | > 10 µM | > 10 µM | 61 µM | > 200 µM |  |  |  |  |  | 
COC(=O)[C@@H]1CCCN1P(=O)(OC[C@H]1C=C[C@@H](n2cnc3c(N)ncnc32)C1)Oc1ccccc1 (some centres not stated) | 5.28 µM | > 10 µM | 0.51 µM | > 2 µM | 21 µM | 3.5 µM | 7.5 µM | 92.1 µM |  | 
COC(=O)[C@H](C)NP(=O)(OC[C@H]1C=C[C@@H](n2cnc3c(N)ncnc32)C1)Oc1ccc([N+](=O)[O-])cc1 (some centres not stated) | 0.12 µM | 10 µM | 0.007 µM | > 2 µM | 0.17 µM | 0.1 µM | 0.1 µM | 17.4 µM |  | 
COC(=O)[C@@H](Cc1c[nH]c2ccccc12)NP(=O)(OC[C@H]1C=C[C@@H](n2cnc3c(N)ncnc32)C1)Oc1ccccc1 (some centres not stated) | 13.3 µM | > 40 µM | 0.2 µM | > 2 µM | 21.9 µM | 20 µM | 25 µM | 93.4 µM |  | 
COC(=O)[C@H](C)NP(=O)(OC[C@@H]1C=C[C@H](n2cnc3c(N)ncnc32)C1)Oc1ccccc1 (some centres not stated) | 0.3 µM | 3.7 µM | 4 µM | 5.4 µM |  |  |  |  |  | 
COC(=O)[C@@H](CCSC)NP(=O)(OC[C@H]1C=C[C@@H](n2cnc3c(N)ncnc32)C1)Oc1ccccc1 (some centres not stated) | 2.5 µM | > 25 µM | 0.22 µM | > 2 µM | 3.48 µM | 7.67 µM | 7.87 µM | 211 µM |  | 
COC(=O)[C@H](C)NP(=O)(OC[C@H]1C=C[C@@H](n2cnc3c(N)ncnc32)C1)Oc1cccc(C(F)(F)F)c1 (some centres not stated) |  |  |  |  |  |  |  |  | 45% | 92%
Nc1ncnc2c1ncn2[C@H]1CC[C@@H](CO)C1 | 50 µM | > 125 µM | 33 µM | > 200 µM |  |  |  |  |  | 
COC(=O)[C@H](Cc1ccc(OC(C)(C)C)cc1)NP(=O)(OC[C@H]1C=C[C@@H](n2cnc3c(N)ncnc32)C1)Oc1ccccc1 (some centres not stated) | 0.11 µM | 19.8 µM | 0.026 µM | > 2 µM | 0.13 µM | 3 µM | 5.5 µM | 79.7 µM |  | 
C[C@H](NP(=O)(OC[C@H]1C=C[C@@H](n2cnc3c(N)ncnc32)C1)Oc1ccccc1)C(=O)OCc1ccccc1 (some centres not stated) | 0.009 µM | 255 µM | 0.0075 µM | 5 µM |  |  |  |  | 0% | 0%
